rRNA inh HTS = inhibitors of bacterial rRNA selective over humanized ribosomes. 350,000 tested, 1.6% active. GFP signal change (wild-type ribosome), % (concentration not given with the values). E. coli WT GFP vs humanized-ribosome RFP mutants, fluorescence, 24 h; hits give low values; DMSO median 0, no signal -100;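 active = significant combined selectivity score with lowered wild-type GFP, culture density cut under 30%, mutant RFP and density less affected; inactive = any of these conditions unmet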
miR-122 sensor = inhibitors of miR-122 in Huh7 cells | Huh7 miR-122 Renilla luciferase sensor, 48 h; neutral wells = 0, positive control = 100 | AID 602342 | 340,000 tested, 0.3% active | activation (reporter increase), % at 12.5 µM;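 active = mean replicate activation score at least 90 and every replicate individually at or above 90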;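 also: higher luciferase means less miR-122 activity so hits act as miR-122 inhibitors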
CFTR F508del cor = correctors of CFTR F508del function in bronchial epithelial cells; CFBE cells, YFP halide quenching; stimulated with forskolin plus potentiator P3; % fluorescence drop versus neutral controls; activity (quench increase), % at 7.58 µM; 350,000 tested, 0.36% active;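 active = mean added fluorescence quench of at least 8% versus neutral control, with both replicates also reaching 8%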;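 also: cells transiently co-express mutant CFTR-F508del with the halide-sensitive YFP; corrector assay measuring rescue of mutant channel to the surface after 24 h compound exposure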
Env fusion inh = HIV envelope-mediated fusion inhibition. HeLa-JRFL Env/CEM21 cell fusion, luciferase. inhibition, % at 12.3 µM. 360,000 tested, 1.1% active. AID 651610;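 active = mean replicate inhibition score of at least 50 and every replicate individually at or above 50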;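 also: 0% = plate neutral controls and 100% = maraviroc near 300 nM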
INS-1E GSIS act = primary screen for activators of insulin secretion dependent on glucose, INS-1E cells, GLuc reporter luminescence; 370,000 tested, 0.61% active; activation, % at 16.6 µM; AID 743287; INS-1E GLuc reporter insulin secretion, 2-3 h;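 active = lowest replicate activation of at least 40%, so every replicate reaches that level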;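 also: 0% = median of neutral control wells and 100% = median of IBMX positive control wells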
Cneo AK release = Cryptococcus neoformans lysis via adenylate kinase release. 360,000 tested, 0.2% active. C. neoformans lysis, adenylate kinase release luminescence, 4 h; normalised: neutral wells 0, clomiphene wells 100. lysis activity, % at 15 µM;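 active = mean lysis activity across replicates of at least 80%, whatever share of replicates individually reach that level; inactive = mean lysis activity below 80%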
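Assay system: Cryptococcus neoformans yeast cells / Dosing: single-point compound dose / Timing: 4 h at 37 °C static, read 1 h later / Measured by: luminescence of released adenylate kinase using an AK detection reagent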
* marks the source's active call; other numbers are inactive results; x = no result shown; [ ] = dose if it differs, or a comment. An excerpt weighted towards active compounds, which were near 3.1% of everything screened.

SMILES	rRNA inh HTS	miR-122 sensor	CFTR F508del cor	Env fusion inh	INS-1E GSIS act	Cneo AK release
CCc1nnc(NS(=O)(=O)c2ccc(NC(=O)c3cc(Cl)ccc3Cl)cc2)s1	-49.5	x	0.8	0.4	-3.1	x
CC(C)n1c(C(=O)OCC(=O)NCc2ccc3c(c2)OCO3)cc2sccc21	-25.4*	-7.0	-0.2	x	-6.9	0.3
C[C@]12c3[nH]c4ccc(Cl)cc4c3CCN1C(=O)[C@@H](CC(=O)NCc1ccco1)C[C@@H]2C(=O)N1CCOCC1	-23.4*	0.2	-2.8	-69.7	-15.0	1.5
CN(C)C(=O)C[C@@H]1C[C@H]2c3cc(NC(=O)NC4CCCCC4)ccc3O[C@H]2[C@@H](CO)O1	2.5	-2.7[16.7 µM]	-0.5	24.3[16.7 µM]	8.2	-1.2
O=C(c1cccc(S(=O)(=O)NCc2ccccc2)c1)N1CCN(c2cccc(C(F)(F)F)c2)CC1	1.0	38.6	3.2	60.7*	-39.9	-0.1
CCOC(=O)C(C(C)=O)c1c(Br)c(O)c(O)c2c(C(=O)c3ccc(C)cc3)coc12 (centres undefined)	x	-3.1	x	108.2*	-18.2	-16.4
O=C1C=CC(=O)N1CCNc1ncc(C(F)(F)F)cc1Cl	8.4	x	6.1	16.9	146.6*	x
O=C(O)c1cc([N+](=O)[O-])ccc1NCCO	x	x	x	-15.7	-0.6	x
O=C1CCCc2ccc3ccccc3c21	x	-2.2	-2.1	5.0	5.4	1.0
CC(C)(C)[S@](=O)N1Cc2cc(C(=O)N3CCCCC3)nc(-c3cccc(-c4ccc(C#N)cc4)c3)c2[C@@H]1CCO	3.6	x	2.4	-16.3[16.7 µM]	-16.4	75.7
CNC(=O)C[C@H]1CC[C@H]2[C@H](COc3ccc(NC(=O)Nc4ccc(C)cc4)cc3C(=O)N2C)O1	1.8	-7.0[16.7 µM]	0.6	11.7[16.7 µM]	-1.5	9.2
N#C[C@H]1[C@@H](c2ccccc2C2=CCCC2)[C@H](CO)N1C(=O)Cc1ccncc1	-4.1	x	0.6	x	-7.9	x
CC1CCN(C(=S)c2ccc(O)cc2)CC1	x	248.3*	x	-32.7	x	-3.3
O=C(C[C@@H]1C=C[C@H](NC(=O)C2CCOCC2)[C@H](CO)O1)NCc1ccccc1Cl	4.1	x	1.0	x	8.2	x
O=C(COC(=O)Cc1ccc(Cl)cc1)NCCc1ccccc1	-23.5*	-1.4	-2.8	-2.8	-26.2	-0.6
CNC(=O)C[C@@H]1CC[C@@H]2[C@@H](COc3ccc(NC(=O)Nc4cccc(F)c4)cc3C(=O)N2C)O1	-1.0	-12.5[16.7 µM]	1.4	10.0[16.7 µM]	6.4	0.2
CC1=NC(=O)C(N=Nc2ccccc2)N1c1ccccc1 (centres undefined)	x	6.0	x	x	x	-0.8
COc1ccc2c3c([nH]c2c1)[C@@H](CO)N(C(=O)C1CCC1)CC31CN(S(C)(=O)=O)C1	-0.3	x	-0.7	x	12.2	x
COc1ccc(/C=C/C(=O)Nc2ccccc2F)cc1S(=O)(=O)N1CCOCC1	-19.8*	-6.1	-2.0	-0.5	13.3	-0.3
N=c1n(CCN2CCCCC2)c2ccccc2n1CC(O)COc1ccccc1 (centres undefined)	x	-3.4	x	x	42.0*	x
COc1ccc(CC(=O)NCc2ccc(-n3cccc3)cc2)cc1OC	-7.6	50.6	11.0*	-274.9	4.9	-1.4
Cn1c(=O)c2nc(Cl)c(-c3ccccc3)nc2n(C)c1=O	9.4	x	0.8	x	1.0	x
CC1(C)OC(=O)C2=C(C[C@@H](C3CCCC3)O[C@H]2c2ccc(Cl)cc2)O1	-1.4	x	-1.5	-8.4	22.5	x
CN1C(=O)c2cc(NC(=O)Cc3ccccc3)ccc2OC[C@@H]2O[C@H](CC(=O)NCc3ccc(Cl)cc3)CC[C@@H]21	-2.1	293.3*[16.7 µM]	-2.4	23.7[16.7 µM]	-8.7	-1.8
CC(=O)c1ccc([C@@H]2C[C@]34CN(Cc5cccc(C(F)(F)F)c5)S(=O)(=O)[C@H]3C[C@H]2O4)cc1	x	-5.3	-0.7	31.0	-15.6	2.1
SMILES	rRNA inh HTS	miR-122 sensor	CFTR F508del cor	Env fusion inh	INS-1E GSIS act	Cneo AK release
COc1ccc2c3c(n(C)c2c1)[C@@H](CO)N(C(=O)c1cnccn1)CC31CCN(C)CC1	4.9	x	-0.4	x	11.6	x
CN(C)CCCNC(=O)C[C@@H]1CC[C@H](NC(=O)Cc2cccnc2)[C@H](CO)O1	-1.4	x	-1.8	-7.1[16.7 µM]	0.9	-6.3
Cc1cc2[nH]c(=O)c(=O)[nH]c2cc1S(=O)(=O)Nc1ccccc1F	-0.9	-5.3	-0.7	-15.9	2.2	0.1
O=C(NC1CCCCC1)C(c1cccs1)N(Cc1cccs1)C(=O)c1cccs1 (centres undefined)	x	9.4	x	93.9*	x	1.3
CC(C)(C)[C@@H]1CCC(=O)N(CC[C@H](Sc2ccc(Br)cc2)c2ccccc2)CC1	9.0	x	2.2	67.0*	-5.4	-1.5
C[C@H]1CNC(=O)c2c(C(=O)N3CCN(c4ccccc4)CC3)ncn21	15.1	x	-3.6	79.0*	-28.5	x
OC(c1ccccc1)(c1ccccc1)C1CCN(CCCOc2ccc(-c3ccc(F)cc3F)cc2)CC1	-39.5	x	3.5	63.0*	249.3*	x
CCN(CC)c1ccc(C(=O)NNC(=O)CCl)cc1	-8.1	3.6	-2.2	18.4	-8.2	-2.1
C=CCn1c(SCC(=O)c2c(N)n(C)c(=O)n(C)c2=O)nc2sc(C)c(C)c2c1=O	x	-1.4	x	-32.6	309.1*	-0.9
CSc1nsc(N/N=C/c2ccc3c(c2)OCO3)c1C#N	-29.3*	x	2.0	-122.9	16.5	x
CNC(=O)C[C@H]1CC[C@H]2[C@H](COc3ccc(NC(=O)Nc4ccccc4)cc3C(=O)N2C)O1	1.6	9.3[16.7 µM]	0.9	-3.1[16.7 µM]	-1.3	94.1*
C[C@@H]1CCCCO[C@H](CN(C)C(=O)Cc2ccccc2)[C@H](C)CN([C@H](C)CO)C(=O)c2cc(NC(=O)Nc3ccc(F)cc3)ccc2O1	4.4	-10.9[16.7 µM]	-2.2	-4.9[16.7 µM]	-37.1	0.7
O=C(C[C@H]1CC[C@@H](NC(=O)c2cccc(F)c2)[C@@H](CO)O1)NCc1ccc(Oc2ccccc2)cc1	-1.8	x	1.0	70.8*[16.7 µM]	-15.1	-4.7
CC(C)NC(=O)Nc1ccc2c(c1)C(=O)N([C@@H](C)CO)C[C@H](C)[C@H](CN(C)S(=O)(=O)c1ccc(F)cc1)OCCCC[C@H](C)O2	-0.1	-0.4[16.7 µM]	0.4	-2.8[16.7 µM]	-13.4	-1.3
CC(C)(C)NC(=S)N/N=C/c1cc(Br)c(O)c(Br)c1	-39.5*	x	-3.8	-13.3	-23.1	x
CC(C)NC(=O)Nc1ccc2c(c1)C(=O)N([C@@H](C)CO)C[C@@H](C)[C@H](CN(C)CC1CC1)OCCCC[C@@H](C)O2	0.1	7.0[16.7 µM]	-0.3	13.9[16.7 µM]	-6.0	-4.4
C[C@@H]1CN([C@H](C)CO)C(=O)c2cccc(NC(=O)C3CCCCC3)c2O[C@H]1CN(C)C(=O)Nc1ccccc1	0.8	12.5[16.7 µM]	-0.2	x	6.9	2.0
N#Cc1cccc(-c2ccc([C@H]3[C@@H](CO)N[C@@H]3CNC(=O)C3CCCC3)cc2)c1	-4.2	x	0.0	x	-19.7	x

Source: PubChem
